90 compounds from ChEMBL document CHEMBL5150021, “Identification of 5-(Aryl/Heteroaryl)amino-4-quinolones as Potent Membrane-Disrupting Agents to Combat Antibiotic-Resistant Gram-Positive Bacteria” (J Med Chem, 2022) can be followed below.

Converted amounts (≈) assume the structure as drawn. Where only a bound is given, the exact number is not on record here.

This experiment has as its system Staphylococcus aureus. Kind of experiment: Antibacterial activity against methicillin resistant Staphylococcus aureus FPR3757 assessed as inhibition of bacterial growth incubated for 24 hrs by CLSI based method. The settings on record: read-out: MIC100. The format is functional. In short, it runs like this: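 It was mixed 1:1 with twofold serial compound dilutions and incubated stationary at 37 °C for 24 h. MIC was the lowest concentration giving complete inhibition of observable growth, with an oxacillin control.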
On to `O=C(Nc1cc(C(F)(F)F)nc2cc(C(F)(F)F)ccc12)c1ccc(C(F)(F)F)cn1`, for which the MIC was greater than 32 µg/mL.
To `COc1cccc(Nc2cc(C(F)(F)F)nc3cc(C(F)(F)F)ccc23)c1` belongs greater than 64 µg/mL; to `CN(C)S(=O)(=O)c1ccc(Nc2cc(C(F)(F)F)cc3[nH]c(C(F)(F)F)cc(=O)c23)nc1`, 2 µg/mL (≈ 4.16 µM); to `CN(C)S(=O)(=O)c1ccc2c(Nc3ccc(F)c(F)c3)cc(C(F)(F)F)nc2c1`, greater than 32 µg/mL.
Then `FC(F)(F)Oc1cccc(Nc2cc(C(F)(F)F)nc3c(OC(F)(F)F)cccc23)c1`, with 1 µg/mL (≈ 2.19 µM); and `FC(F)(F)c1ccc2c(Nc3cccc(Cl)c3)cc(C(F)(F)F)nc2c1`, with 0.25 µg/mL (≈ 0.64 µM).
To `Fc1ccc(Nc2nc(C(F)(F)F)nc3nc(C(F)(F)F)ccc23)cc1F` belongs 32 µg/mL (≈ 81.2 µM); to `FC(F)(F)c1ccc(Nc2cc(C(F)(F)F)nc3c(C(F)(F)F)cccc23)nc1`, 0.5 µg/mL (≈ 1.18 µM).
In the case of `FC(F)(F)c1ccc2c(Nc3ccncc3)cc(C(F)(F)F)nc2c1`, the MIC is greater than 32 µg/mL.
Then `FC(F)(F)c1ccc2c(Oc3ccc(Cl)c(Cl)c3)cc(C(F)(F)F)nc2c1`, with greater than 32 µg/mL.
Consider `FC(F)(F)c1ccc2c(Nc3cc(Cl)ccn3)cc(C(F)(F)F)nc2c1`, for which the MIC turned out to be 2 µg/mL (≈ 5.11 µM).
For `Cn1cc(Nc2cc(C(F)(F)F)nc3cc(C(F)(F)F)ccc23)ccc1=O`, the MIC was greater than 32 µg/mL.
To `FC(F)(F)c1ccc(Nc2nc(C(F)(F)F)nc3cc(C(F)(F)F)ccc23)nc1` belongs 2 µg/mL (≈ 4.69 µM); to `FC(F)(F)Oc1cccc(Nc2cc(C(F)(F)F)nc3cc(C(F)(F)F)ccc23)c1`, 8 µg/mL (≈ 18.2 µM).
To `FC(F)(F)Oc1cccc(Nc2cc(C(F)(F)F)nc3c(C(F)(F)F)cccc23)c1` belongs 1 µg/mL (≈ 2.27 µM).
Then `FC(F)(F)c1ccc2c(N3CCOCC3)cc(C(F)(F)F)nc2c1`, with greater than 32 µg/mL.
Turning to `O=c1cc(C(F)(F)F)[nH]c2cc(C(F)(F)F)cc(Nc3ccc(C(F)(F)F)nn3)c12`, the MIC was 1 µg/mL (≈ 2.26 µM).
On to `OCc1cccc(Nc2cc(C(F)(F)F)nc3cc(C(F)(F)F)ccc23)c1`, for which the MIC is greater than 16 µg/mL.
To `CN(c1ccc(C(F)(F)F)cc1)c1cc(C(F)(F)F)nc2cc(C(F)(F)F)ccc12` belongs greater than 32 µg/mL; to `Oc1cc(C(F)(F)F)nc2ccccc12`, 320 µg/mL (≈ 1500 µM).
On to `FC(F)(F)c1ccc2c(Nc3ccc(Cl)c(Cl)c3)nc(C(F)(F)F)nc2c1`, for which the MIC came to 0.5 µg/mL (≈ 1.17 µM).
As for `FC(F)(F)Oc1ccc2c(Nc3ccc(C(F)(F)F)cn3)cc(C(F)(F)F)nc2c1`, the MIC is 1 µg/mL (≈ 2.27 µM).
To `FC(F)(F)Oc1cccc2c(Nc3ccc(Cl)c(Cl)c3)cc(C(F)(F)F)nc12` belongs 0.5 µg/mL (≈ 1.13 µM).
Then `Fc1ccc2c(Nc3ccc(Cl)c(Cl)c3)cc(C(F)(F)F)nc2c1`, with 0.5 µg/mL (≈ 1.33 µM); and `OC1CCCN(c2cc(C(F)(F)F)nc3cc(C(F)(F)F)ccc23)C1` (stereo not given), with greater than 32 µg/mL; and `FC(F)(F)c1ccc2c(Nc3cccc4[nH]ncc34)cc(C(F)(F)F)nc2c1`, with greater than 32 µg/mL.
For `COc1ccc2c(Nc3cccc(OC(F)(F)F)c3)cc(C(F)(F)F)nc2c1`, the MIC is greater than 32 µg/mL.
Then `FC(F)(F)c1ccc2c(Nc3nccs3)cc(C(F)(F)F)nc2c1`, with 1 µg/mL (≈ 2.75 µM).
On to `FC(F)(F)c1ccc2c(N3CCc4cccnc43)cc(C(F)(F)F)nc2c1`, for which the MIC was greater than 32 µg/mL.
To `Oc1cc(C(F)(F)F)nc2cc(Cl)ccc12` belongs 20 µg/mL (≈ 80.8 µM); to `FC(F)(F)c1ccc2c(NC3CCCCC3)cc(C(F)(F)F)nc2c1`, greater than 16 µg/mL.
Regarding `O=C1Cc2cc(Nc3cc(C(F)(F)F)nc4cc(C(F)(F)F)ccc34)ccc2N1`, the MIC is greater than 32 µg/mL.
To `FC(F)(F)c1ccc(Nc2cc(N3CCOCC3)nc3cc(C(F)(F)F)ccc23)nc1` belongs greater than 32 µg/mL.
Turning to `FC(F)(F)c1ccc(Nc2cc(N3CCNCC3)c3ccc(C(F)(F)F)cc3n2)nc1`, the MIC was 4 µg/mL (≈ 9.06 µM).
To `FC(F)(F)c1cccc(Nc2cc(C(F)(F)F)nc3cc(C(F)(F)F)ccc23)c1` belongs 0.25 µg/mL (≈ 0.589 µM).
Then `FC(F)(F)c1ccc2c(Nc3ccccc3Cl)cc(C(F)(F)F)nc2c1`, with greater than 16 µg/mL; and `FC(F)(F)c1ccc2c(Oc3cccc(Cl)c3)cc(C(F)(F)F)nc2c1`, with greater than 32 µg/mL; and `Fc1ccc(Nc2cnnc3cc(C(F)(F)F)ccc23)cc1F`, with greater than 32 µg/mL.
Then `FC(F)(F)c1ccc(Nc2nc(C(F)(F)F)nc3nc(C(F)(F)F)ccc23)nc1`, with greater than 32 µg/mL; and `FC(F)(F)c1ccc2c(Nc3ccccc3)cc(C(F)(F)F)nc2c1`, with 128 µg/mL (≈ 359 µM); and `CN(C)S(=O)(=O)c1ccc2c(Nc3ccc(C(F)(F)F)cn3)cc(C(F)(F)F)nc2c1`, with 8 µg/mL (≈ 17.2 µM).
Take `O=c1cc(C(F)(F)F)[nH]c2cc(C(F)(F)F)cc(Nc3cccc4[nH]ncc34)c12`: the MIC was 2 µg/mL (≈ 4.85 µM).
To `Fc1ccc2c(Nc3cccc(OC(F)(F)F)c3)cc(C(F)(F)F)nc2c1` belongs 2 µg/mL (≈ 5.12 µM); to `Fc1cccc(Nc2cc(C(F)(F)F)nc3cc(C(F)(F)F)ccc23)c1`, 4 µg/mL (≈ 10.7 µM); to `FC(F)(F)c1ccc2c(Nc3ccc(N4CCOCC4)cc3)cc(C(F)(F)F)nc2c1`, greater than 16 µg/mL.
Then `FC(F)(F)c1ccc(Nc2cnnc3cc(C(F)(F)F)ccc23)nc1`, with greater than 32 µg/mL.
To `FC(F)(F)c1ccc(Nc2cc(N3CCOCC3)c3ccc(C(F)(F)F)cc3n2)nc1` belongs 8 µg/mL (≈ 18.1 µM); to `Fc1cccc(Oc2cc(C(F)(F)F)nc3cc(C(F)(F)F)ccc23)c1`, greater than 32 µg/mL; to `O=c1cc(C(F)(F)F)[nH]c2cc(C(F)(F)F)ccc12`, 5 µg/mL (≈ 17.8 µM).
Consider `O[C@H]1C[C@H]2CC[C@@H](C1)N2c1cc(C(F)(F)F)nc2cc(C(F)(F)F)ccc12`, for which the MIC is greater than 32 µg/mL.
To `FC(F)(F)c1ccc2c(Nc3ccc(C(F)(F)F)nc3)cc(C(F)(F)F)nc2c1` belongs greater than 32 µg/mL; to `COC(=O)c1cc(Nc2cc(C(F)(F)F)nc3cc(C(F)(F)F)ccc23)ccn1`, greater than 32 µg/mL; to `CN(C)S(=O)(=O)c1ccc2c(Nc3cccc(OC(F)(F)F)c3)cc(C(F)(F)F)nc2c1`, 8 µg/mL (≈ 16.7 µM).
To `FC(F)(F)c1ccc2c(NC[C@@H]3CCCN3)cc(C(F)(F)F)nc2c1` belongs greater than 32 µg/mL; to `FC(F)(F)c1cc(Nc2ccc(Cl)c(Cl)c2)c2cccc(C(F)(F)F)c2n1`, 0.5 µg/mL (≈ 1.18 µM); to `Fc1ccc(Nc2cc(C(F)(F)F)nc3cc(C(F)(F)F)ccc23)cc1F`, 0.125 µg/mL (≈ 0.319 µM).
To `CSc1ccc2c(O)cc(C(F)(F)F)nc2c1` belongs 640 µg/mL (≈ 2470 µM).
With `FC(F)(F)c1ccc2c(Nc3ncccn3)cc(C(F)(F)F)nc2c1`, the MIC was greater than 32 µg/mL.
Consider `COc1ccc2c(Nc3ccc(C(F)(F)F)cn3)cc(C(F)(F)F)nc2c1`, for which the MIC was determined as 32 µg/mL (≈ 82.6 µM).
To `CSc1cccc(Nc2cc(C(F)(F)F)nc3cc(C(F)(F)F)ccc23)c1` belongs 0.25 µg/mL (≈ 0.621 µM); to `FC(F)(F)Oc1cccc(Oc2cc(C(F)(F)F)nc3cc(C(F)(F)F)ccc23)c1`, greater than 32 µg/mL; to `COc1ccc2c(O)cc(C(F)(F)F)nc2c1`, 640 µg/mL (≈ 2630 µM).
For `FC(F)(F)c1ccc(Nc2cc(N3CCNCC3)nc3cc(C(F)(F)F)ccc23)nc1`, the MIC worked out at 0.5 µg/mL (≈ 1.13 µM).
With `CC(=O)c1cccc(Nc2cc(C(F)(F)F)nc3cc(C(F)(F)F)ccc23)c1`, the MIC was greater than 128 µg/mL.
Regarding `FC(F)(F)c1ccc2c(Nc3ccc(Cl)cc3)cc(C(F)(F)F)nc2c1`, the MIC was found to be 0.12 µg/mL (≈ 0.307 µM).
To `O=c1cc(C(F)(F)F)[nH]c2cc(C(F)(F)F)cc(N3CCOCC3)c12` belongs greater than 32 µg/mL; to `CC(C)c1ccccc1Nc1cc(C(F)(F)F)nc2cc(C(F)(F)F)ccc12`, 320 µg/mL (≈ 803 µM); to `CN1Cc2cc(Nc3cc(C(F)(F)F)nc4cc(C(F)(F)F)ccc34)ccc2C1=O`, greater than 32 µg/mL.
With `N#Cc1cccc(Nc2cc(C(F)(F)F)nc3cc(C(F)(F)F)ccc23)c1`, the MIC was greater than 32 µg/mL.
Consider `FC(F)(F)Oc1cccc(Nc2cc(C(F)(F)F)nc3cc(OC(F)(F)F)ccc23)c1`, for which the MIC was 1 µg/mL (≈ 2.19 µM).
On to `COc1ccc2c(Nc3ccc(F)c(F)c3)cc(C(F)(F)F)nc2c1`, for which the MIC is greater than 32 µg/mL.
`O=c1cc(Nc2cc(C(F)(F)F)nc3cc(C(F)(F)F)ccc23)cc[nH]1`: the MIC is greater than 32 µg/mL.
With `FC(F)(F)Oc1cccc2c(Nc3ccc(C(F)(F)F)cn3)cc(C(F)(F)F)nc12`, the MIC was found to be 1 µg/mL (≈ 2.27 µM).
Then `Oc1cc(C(F)(F)F)nc2c(C(F)(F)F)cccc12`, with 2 µg/mL (≈ 7.11 µM); and `Oc1cc(C(F)(F)F)nc2cc(OC(F)(F)F)ccc12`, with 4 µg/mL (≈ 13.5 µM).
To `Fc1ccc2nc(C(F)(F)F)cc(Nc3ccc(C(F)(F)F)cn3)c2c1F` belongs 16 µg/mL (≈ 40.7 µM); to `FC(F)(F)Oc1cccc(Nc2nc(C(F)(F)F)nc3cc(C(F)(F)F)ccc23)c1`, 1 µg/mL (≈ 2.27 µM); to `FC(F)(F)c1ccc2c(Nc3cccc(I)c3)cc(C(F)(F)F)nc2c1`, 0.25 µg/mL (≈ 0.518 µM).
To `FC(F)(F)c1ccc2c(Nc3cccc(N4CCOCC4)c3)cc(C(F)(F)F)nc2c1` belongs greater than 16 µg/mL; to `COc1ccc(Nc2cc(C(F)(F)F)nc3cc(C(F)(F)F)ccc23)cn1`, greater than 128 µg/mL; to `Cc1onc(-c2ccccc2)c1C(=O)N[C@@H]1C(=O)N2[C@@H]1SC(C)(C)[C@@H]2C(=O)O` [OXACILLIN], 64 µg/mL (≈ 159 µM).
As to `FC(F)(F)c1ccc2c(Nc3cccc(Br)c3)cc(C(F)(F)F)nc2c1`, the MIC is 0.25 µg/mL (≈ 0.574 µM).
Take `FC(F)c1cc(Nc2cccc(OC(F)(F)F)c2)c2ccc(C(F)(F)F)cc2n1`: the MIC came to 0.5 µg/mL (≈ 1.18 µM).
Then `FC(F)(F)Oc1ccc2c(Nc3ccc(Cl)c(Cl)c3)cc(C(F)(F)F)nc2c1`, with 0.5 µg/mL (≈ 1.13 µM); and `Fc1cc(F)c2nc(C(F)(F)F)cc(Nc3ccc(C(F)(F)F)cn3)c2c1F`, with greater than 32 µg/mL.
To `FC(F)c1cc(Nc2ccc(Cl)c(Cl)c2)c2ccc(C(F)(F)F)cc2n1` belongs 1 µg/mL (≈ 2.46 µM).
For `FC(F)(F)c1ccc2c(Nc3ccc4c(c3)OCO4)cc(C(F)(F)F)nc2c1`, the MIC is greater than 4 µg/mL.
With `COc1ccc2c(Nc3ccc(Cl)c(Cl)c3)cc(C(F)(F)F)nc2c1`, the MIC was 2 µg/mL (≈ 5.17 µM).
On to `CN(C)c1ccc(Nc2cc(C(F)(F)F)cc3[nH]c(C(F)(F)F)cc(=O)c23)nc1`, for which the MIC was 2 µg/mL (≈ 4.8 µM).
Then `CCc1ccc2c(O)cc(C(F)(F)F)nc2c1`, with 640 µg/mL (≈ 2650 µM).
